# Assay results as given in ChEMBL document CHEMBL5661985, “In silico design of novel probes for the atypical opioid receptor MRGPRX2” (Nat Chem Biol, 2017).
# Activity calls are given as the source filed them. The calls are words filed in the database; no cut-off is given here.
# Key:
# [1] = molecular target: T1, Mas-related G-protein coupled receptor member X2 (Homo sapiens, UniProt Q96LB1); experiment: Agonist activity at MRGPRX2 (unknown origin) expressed in HTLA cells assessed as induction of beta-arrestin 2 recruitment incubated for 18 to 24 hrs by PRESTO-Tango assay; assay type: functional, cell-based
# T1 sequence (Q96LB1 whole entry): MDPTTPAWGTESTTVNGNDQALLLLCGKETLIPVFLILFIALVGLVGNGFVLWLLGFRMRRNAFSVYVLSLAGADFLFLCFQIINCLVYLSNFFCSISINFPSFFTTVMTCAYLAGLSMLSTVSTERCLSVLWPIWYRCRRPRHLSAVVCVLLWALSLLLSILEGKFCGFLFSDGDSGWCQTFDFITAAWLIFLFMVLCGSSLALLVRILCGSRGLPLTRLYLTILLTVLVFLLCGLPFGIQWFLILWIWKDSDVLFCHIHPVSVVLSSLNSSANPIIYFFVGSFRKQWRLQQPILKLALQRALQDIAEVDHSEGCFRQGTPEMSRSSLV
# [2] = molecular target: T2, Mas-related G-protein coupled receptor member X2 (Homo sapiens) (UniProt Q96LB1); experiment: Agonist activity at N-terminal Flag-tagged human MRGPRX2 receptor expressed in tetracycline-induced FLP-IN/T-REX 293 cells assessed as increase in intracellular calcium release < 10 uM by FLIPR assay; assay type: functional, cell-based; conditions: filed as agonist
# T2 sequence (whole entry): T1 sequence (Q96LB1 whole entry)
# Summary of the method: (§1)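 FLIPR calcium: FLP-IN/T-REX HEK-293-T stable line with N-terminal FLAG codon-optimized receptor, induced 24 h with 1 μg/mL tetracycline in 1% dialyzed FBS (uninduced cells as control); FLIPR calcium dye plus 2.5 mM probenecid 1 h 37°C; 10 s baseline, then drug in HBSS/20 mM HEPES/probenecid pH 7.4, 16-point curve 10 μM to 0.003 nM; fluorescence 120 s; fold over basal, n=3 triplicate.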
# [3] = molecular target: T2, Mas-related G-protein coupled receptor member X2 (Homo sapiens); experiment: Agonist activity at MRGPRX2 (unknown origin) expressed in HTLA cells assessed as induction of beta-arrestin 2 recruitment <10 uM incubated for 18 to 24 hrs by PRESTO-Tango assay; assay type: functional, cell-based; conditions: filed as agonist, time 18-24 hrs
# Summary of the method: (§2)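 β-arrestin2 recruitment by PRESTO-Tango: HTLA cells transiently transfected (calcium phosphate) with codon-optimized MRGPRX2-Tango (WT or point mutant) or MRGPRB2-Tango, plated next day 20,000 cells/well on poly-L-lysine; drug in HBSS/20 mM HEPES/0.3% BSA pH 7.4 for 18–24 h; Bright-Glo luminescence (RLU); curves n=3 in triplicate, mutants n=4 in triplicate.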
# [4] = molecular target: T2, Mas-related G-protein coupled receptor member X2 (Homo sapiens); experiment: Agonist activity at MRGPRX2 (unknown origin) expressed in HTLA cells assessed as induction of beta-arrestin 2 recruitment at 10 uM incubated for 18 to 24 hrs by PRESTO-Tango assay; assay type: functional, cell-based; conditions: filed as agonist, time 18-24 hrs; summary of the method: as §2
# [5] = molecular target: T3, Tyrosine-protein kinase BTK (Homo sapiens, UniProt Q06187); experiment: Inhibition of BTK (unknown origin) by Kinome scan method
# T3 sequence (Q06187 whole entry): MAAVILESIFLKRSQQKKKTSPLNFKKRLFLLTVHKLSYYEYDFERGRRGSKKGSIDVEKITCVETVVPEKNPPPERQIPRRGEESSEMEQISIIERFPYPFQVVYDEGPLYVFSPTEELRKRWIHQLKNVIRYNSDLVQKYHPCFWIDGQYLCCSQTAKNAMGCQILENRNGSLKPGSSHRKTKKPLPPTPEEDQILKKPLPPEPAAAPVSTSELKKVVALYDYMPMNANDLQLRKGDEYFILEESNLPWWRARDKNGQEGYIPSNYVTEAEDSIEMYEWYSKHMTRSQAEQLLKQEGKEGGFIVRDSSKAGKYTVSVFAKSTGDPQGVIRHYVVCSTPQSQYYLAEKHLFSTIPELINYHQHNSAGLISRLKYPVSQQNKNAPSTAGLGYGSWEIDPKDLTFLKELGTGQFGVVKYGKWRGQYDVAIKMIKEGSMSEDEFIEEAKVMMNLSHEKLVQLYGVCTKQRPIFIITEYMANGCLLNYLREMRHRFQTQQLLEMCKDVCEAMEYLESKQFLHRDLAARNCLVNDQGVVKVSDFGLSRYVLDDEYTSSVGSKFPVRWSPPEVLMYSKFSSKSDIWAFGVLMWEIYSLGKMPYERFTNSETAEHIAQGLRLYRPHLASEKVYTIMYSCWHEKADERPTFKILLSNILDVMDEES
# [6] = molecular target: T4, Mitogen-activated protein kinase 8 (Homo sapiens, UniProt P45983); experiment: Inhibition of JNK1 (unknown origin) by Kinome scan method
# T4 sequence (P45983 whole entry): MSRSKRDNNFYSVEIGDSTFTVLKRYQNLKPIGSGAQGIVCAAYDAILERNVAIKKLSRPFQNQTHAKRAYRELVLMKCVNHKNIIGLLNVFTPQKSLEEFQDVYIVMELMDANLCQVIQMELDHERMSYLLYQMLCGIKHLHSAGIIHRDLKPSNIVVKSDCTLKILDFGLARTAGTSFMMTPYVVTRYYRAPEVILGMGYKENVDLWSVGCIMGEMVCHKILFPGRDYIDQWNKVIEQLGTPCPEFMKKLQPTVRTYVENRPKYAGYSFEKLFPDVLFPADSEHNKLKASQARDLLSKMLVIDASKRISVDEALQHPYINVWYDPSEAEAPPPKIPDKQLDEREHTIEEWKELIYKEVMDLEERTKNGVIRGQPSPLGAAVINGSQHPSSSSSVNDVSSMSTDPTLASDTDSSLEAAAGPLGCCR
# [7] = molecular target: T5, Mitogen-activated protein kinase 10 (Homo sapiens, UniProt P53779); experiment: Inhibition of JNK3 (unknown origin) by Kinome scan method
# T5 sequence (P53779 whole entry): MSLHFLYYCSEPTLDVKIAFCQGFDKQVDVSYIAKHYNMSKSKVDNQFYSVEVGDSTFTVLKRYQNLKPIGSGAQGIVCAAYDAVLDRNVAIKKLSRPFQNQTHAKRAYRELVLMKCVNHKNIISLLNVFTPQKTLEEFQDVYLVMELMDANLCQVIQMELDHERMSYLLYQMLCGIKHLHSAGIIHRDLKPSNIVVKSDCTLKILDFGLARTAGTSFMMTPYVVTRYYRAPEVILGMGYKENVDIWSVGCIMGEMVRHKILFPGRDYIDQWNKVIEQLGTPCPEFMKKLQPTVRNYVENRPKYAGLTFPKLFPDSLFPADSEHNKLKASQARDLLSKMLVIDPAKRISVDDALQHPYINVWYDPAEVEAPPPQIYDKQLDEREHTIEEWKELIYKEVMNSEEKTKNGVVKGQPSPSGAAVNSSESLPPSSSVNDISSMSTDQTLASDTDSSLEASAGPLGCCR
# [8] = molecular target: T3, Tyrosine-protein kinase BTK; experiment: Binding affinity to BTK (unknown origin) assessed dissociation constant by Kinome scan method
# [9] = molecular target: T4, Mitogen-activated protein kinase 8; experiment: Binding affinity to JNK1 (unknown origin) assessed dissociation constant by Kinome scan method
# [10] = molecular target: T5, Mitogen-activated protein kinase 10; experiment: Binding affinity to JNK3 (unknown origin) assessed dissociation constant by Kinome scan method
# [11] = molecular target: T2, Mas-related G-protein coupled receptor member X2 (Homo sapiens); experiment: Agonist activity at MRGPRX2 receptor in human LAD2 cells assessed as increase in intracellular calcium release by FLIPR assay; assay type: functional, cell-based; conditions: filed as agonist
# Summary of the method: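 LAD2 human mast cells seeded 50,000/well in Tyrode's buffer with calcium dye, 1 h before drug; 10 s baseline, drug added, fluorescence followed 120 s; expressed as fold calcium release over baseline; n=3 in triplicate.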
# [12] = molecular target: T1, Mas-related G-protein coupled receptor member X2; experiment: Agonist activity at N-terminal Flag-tagged human MRGPRX2 receptor expressed in tetracycline-induced FLP-IN/T-REX 293 cells assessed as increase in intracellular calcium release by FLIPR assay; assay type: functional, cell-based
# [13] = molecular target: T2, Mas-related G-protein coupled receptor member X2 (Homo sapiens); experiment: Agonist activity at N-terminal Flag-tagged human MRGPRX2 receptor expressed in tetracycline-induced HEK-T cells assessed as increase in intracellular calcium release by FLIPR assay; assay type: functional, cell-based; conditions: HEK-T cell, filed as agonist; summary of the method: as §1
# [14] = molecular target: T2, Mas-related G-protein coupled receptor member X2 (Homo sapiens); experiment: Agonist activity at N-terminal Flag-tagged human MRGPRX2 receptor expressed in HEK-T cells assessed as increase in intracellular calcium release by FLIPR assay; assay type: functional, cell-based; conditions: HEK-T cell; summary of the method: as §1
# Mu-type opioid receptor = Mu-type opioid receptor (Homo sapiens, UniProt P35372); experiment: Displacement of [3H]-DAMGO from MOR (unknown origin)
# Chain of Mu-type opioid receptor (P35372 whole entry): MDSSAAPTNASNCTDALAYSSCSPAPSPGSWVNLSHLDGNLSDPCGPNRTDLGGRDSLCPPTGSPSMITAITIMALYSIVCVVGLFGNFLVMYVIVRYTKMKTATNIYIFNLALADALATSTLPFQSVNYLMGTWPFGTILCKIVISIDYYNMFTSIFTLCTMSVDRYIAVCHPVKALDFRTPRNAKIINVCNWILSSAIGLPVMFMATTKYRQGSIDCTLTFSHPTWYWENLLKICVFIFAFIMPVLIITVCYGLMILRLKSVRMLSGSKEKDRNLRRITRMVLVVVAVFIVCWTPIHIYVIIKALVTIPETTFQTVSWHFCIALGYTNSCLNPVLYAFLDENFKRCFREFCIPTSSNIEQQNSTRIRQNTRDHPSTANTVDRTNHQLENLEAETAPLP
# [15] = molecular target: T6, Kappa-type opioid receptor (Homo sapiens, UniProt P41145); experiment: Displacement of [3H]-Diprenorphine from KOR (unknown origin)
# T6 sequence (P41145 whole entry): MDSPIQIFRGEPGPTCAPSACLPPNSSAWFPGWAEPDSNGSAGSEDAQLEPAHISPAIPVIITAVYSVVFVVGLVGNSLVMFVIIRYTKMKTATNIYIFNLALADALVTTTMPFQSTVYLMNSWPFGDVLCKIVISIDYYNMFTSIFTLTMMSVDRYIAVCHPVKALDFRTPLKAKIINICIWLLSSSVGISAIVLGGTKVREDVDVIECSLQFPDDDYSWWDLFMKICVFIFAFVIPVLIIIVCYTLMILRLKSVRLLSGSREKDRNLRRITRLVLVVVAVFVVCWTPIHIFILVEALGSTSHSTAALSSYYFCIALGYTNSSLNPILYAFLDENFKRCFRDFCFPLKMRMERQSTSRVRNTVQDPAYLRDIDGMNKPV
# [16] = molecular target: Delta-type opioid receptor (Homo sapiens, UniProt P41143); experiment: Displacement of [3H]-Naltrindole from DOR (unknown origin)
# Chain of Delta-type opioid receptor (P41143 whole entry): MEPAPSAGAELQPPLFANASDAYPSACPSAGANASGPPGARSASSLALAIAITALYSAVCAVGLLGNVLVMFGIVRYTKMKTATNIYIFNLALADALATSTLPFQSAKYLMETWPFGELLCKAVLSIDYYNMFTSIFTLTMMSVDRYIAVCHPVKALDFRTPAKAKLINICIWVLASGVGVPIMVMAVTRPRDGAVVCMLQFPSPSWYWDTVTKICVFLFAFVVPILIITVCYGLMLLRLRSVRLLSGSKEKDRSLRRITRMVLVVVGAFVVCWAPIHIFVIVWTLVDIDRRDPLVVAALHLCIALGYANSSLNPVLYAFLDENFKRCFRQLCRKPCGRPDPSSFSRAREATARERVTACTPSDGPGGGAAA
# [17] = molecular target: T2, Mas-related G-protein coupled receptor member X2 (Homo sapiens); experiment: Agonist activity at MRGPRX2 receptor in human LAD2 cells assessed as increase in degranulation incubated for 30 mins by beta-hexosaminidase assay; assay type: functional, cell-based; conditions: filed as agonist
# Summary of the method: (§3)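 β-Hexosaminidase release: LAD2 cells in fresh medium 18 h, washed in Tyrode's buffer pH 7.4, 10,000 cells/well; drug (single concentration or 8-point curve) added in triplicate, 30 min 37°C; supernatant and Triton X-100 lysate each reacted with NAG in citrate pH 4.5 for 90 min 37°C, stopped with carbonate pH 10, A405; % release = released/total ×100, minus vehicle.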
# [18] = molecular target: T2, Mas-related G-protein coupled receptor member X2 (Homo sapiens); experiment: Agonist activity at MRGPRX2 receptor in human LAD2 cells transfected with MRGPRX2 siRNA assessed as increase in degranulation incubated for 30 mins by beta-hexosaminidase assay; assay type: functional, cell-based
# Summary of the method: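 LAD2 cells (1.2 million/well) transfected with 25 nM MRGPRX2 siRNA pool or non-targeting pool, 72 h; 200,000 cells taken for β-hexosaminidase assay with EC80 concentration of agonist, 30 min 37°C; knockdown checked by qRT-PCR on 1 million cells; fold change % degranulation versus DMSO; two-way ANOVA with Sidak test.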
# [19] = molecular target: T2, Mas-related G-protein coupled receptor member X2 (Homo sapiens); experiment: Agonist activity at MRGPRX2 receptor in human LAD2 cells assessed as increase in degranulation at 10 uM incubated for 30 mins by beta-hexosaminidase assay relative to control; assay type: functional, cell-based; conditions: filed as agonist; summary of the method: as §3
# [20] = molecular target: T2, Mas-related G-protein coupled receptor member X2 (Homo sapiens); experiment: Agonist activity at MRGPRX2 receptor in human LAD2 cells assessed as increase in degranulation at 10 uM incubated for 30 mins in presence of IgE by beta-hexosaminidase assay relative to control; assay type: functional, cell-based; conditions: filed as agonist; summary of the method: as §3
# [21] = molecular target: T2, Mas-related G-protein coupled receptor member X2 (Homo sapiens); experiment: Agonist activity at MRGPRX2 receptor in human LAD2 cells assessed as increase in degranulation incubated for 30 mins in presence of naloxone by beta-hexosaminidase assay; assay type: functional, cell-based; summary of the method: as §3
# [22] = molecular target: T6, Kappa-type opioid receptor; experiment: Agonist activity at KOR (unknown origin) by Glo sensor assay; assay type: functional
# HTLA [23] = experiment: Agonist activity at MRGPRX2 D184E mutant (unknown origin) expressed in HTLA cells assessed as induction of beta-arrestin 2 recruitment incubated for 18 to 24 hrs by PRESTO-Tango assay; assay type: cell-based; conditions: Homo sapiens, time 18-24 hrs; summary of the method: as §2
# HTLA [24] = experiment: Agonist activity at MRGPRX2 D184N mutant (unknown origin) expressed in HTLA cells assessed as induction of beta-arrestin 2 recruitment incubated for 18 to 24 hrs by PRESTO-Tango assay; assay type: cell-based; conditions: Homo sapiens, time 18-24 hrs; summary of the method: as §2
# HTLA [25] = experiment: Agonist activity at MRGPRX2 E164Q mutant (unknown origin) expressed in HTLA cells assessed as induction of beta-arrestin 2 recruitment incubated for 18 to 24 hrs by PRESTO-Tango assay; assay type: cell-based; conditions: Homo sapiens, filed as agonist, time 18-24 hrs; summary of the method: as §2
# [26] = Cytotoxicity against HTLA cells expressing MRGPRX2 (unknown origin) at 1 uM after 24 hrs; assay type: toxicity, cell-based; conditions: human
compound,measurement,setting,value
Cc1cc2nc(-c3ccccc3)cc(N3CCC(N(C)C)C3)n2n1 (stereo not given),EC50,[1]; read-out: EC50,3 µM
same,Activity,[2],Active
same,Activity,[3],Active
same,Activity,[4],Active
same,IC50,[5],20 µM
same,IC50,[6],20 µM
same,IC50,[7],20 µM
same,Kd,[8],27 µM
same,Kd,[9],19 µM
same,Kd,[10],> 30 µM
same,Activity,[11],Active
CN1CCC2(c3cccc(O)c3)Cc3nc4ccccc4cc3CC2C1 (racemic),EC50,[12]; read-out: EC50,0.74 µM
same,EC50,[12]; read-out: pEC50 (converted),0.646 µM
same,EC50,[1]; read-out: pEC50 (converted),1.82 µM
same,Activity,[13],Active
same,Activity,[14],inactive
same,EC50,Mu-type opioid receptor,0.324 µM
same,Ki,Mu-type opioid receptor,0.239 µM
same,EC50,[15],88.7 µM
same,Ki,[15],22 µM
same,EC50,[16],0.0131 µM
same,Ki,[16],0.00294 µM
same,Activity,[11],Active
same,Activity,[17],Active
same,Activity,[18],inactive
same,Activity,[19],70%
same,Activity,[20],70%
same,Activity,[21],inactive
CC[C@H](C)[C@H](NC(=O)[C@H](CCCNC(=N)N)NC(=O)[C@H](CCCNC(=N)N)NC(=O)[C@H](CC(C)C)NC(=O)[C@H](Cc1ccccc1)NC(=O)CNC(=O)CNC(=O)[C@@H](N)Cc1ccc(O)cc1)C(=O)N[C@@H](CCCNC(=N)N)C(=O)N1CCC[C@H]1C(=O)N[C@@H](CCCCN)C(=O)N[C@@H](CC(C)C)C(=O)N[C@@H](CCCCN)C(=O)O [ANALOG OF DYNORPHIN A],EC50,[12]; read-out: EC50,1.1 µM
same,EC50,[1]; read-out: pEC50 (converted),30.2 µM
same,EC50,[22],6 pM
same,Activity,HTLA [23],inactive
same,Activity,HTLA [24],inactive
same,Activity,HTLA [25],Active
same,Activity,[17],Active
same,Activity,[18],inactive
same,Activity,[21],inactive
C[C@@H]1C[C@H]2Cc3ncc(-c4ccc5c(n4)C[C@@H]4C[C@@H](C)C[C@]56NCCC[C@H]46)cc3[C@]3(C1)NCCC[C@H]23 [COMPLANADINE A],EC50,[12]; read-out: EC50,18 µM
same,EC50,[1]; read-out: pEC50 (converted),0.692 µM
same,Activity,[26],Toxic
